Assay results collected from several papers.
Lines come from different studies, so protocols differ.
Effect on: cell growth or viability

| Compound | cell line | method | time | setting | endpoint | result |
| --- | --- | --- | --- | --- | --- | --- |
| COC(=O)c1cc(N)cc(NS(=O)(=O)c2ccc(OC)cc2)c1 | HeLa | XTT | 72 h |  | IC50 | 20 µM |
| CCOP(=O)(OCC)[C@@H]1C[C@@H](n2cc(-c3nccn3C)nn2)ON1C | HEL |  | 72 h |  | CC50 | > 100 µM |
| COc1cc(N)c(NS(=O)(=O)c2ccc(N(C)C)cc2)cc1OC | HeLa | XTT | 72 h |  | IC50 | > 100 µM |
| CCOP(=O)(OCC)[C@@H]1C[C@@H](n2cc(-c3ccccn3)nn2)ON1C (racemic) | HeLa |  | 72 h |  | CC50 | > 250 µM |
| Cc1nc2ccc(Cl)cn2c1C(=O)N1CCN(Cc2cn(-c3ccccc3)nn2)CC1 | HeLa | resazurin |  |  | CC50 | > 100 µM |
| COc1ccc(S(=O)(=O)Nc2cc(OC)c(NC(=O)CCl)cc2OC)cc1 | HeLa | XTT | 72 h |  | IC50 | 2.4 µM |
| COc1ccc(-n2cc(CN3CCN(C(=O)c4c(C)nc5cc(C)ccn45)CC3)nn2)c([N+](=O)[O-])c1 | HeLa | resazurin |  |  | CC50 | > 100 µM |
| COc1ccc(NS(=O)(=O)c2ccc(N(C)C=O)cc2)cn1 | HeLa | XTT | 72 h |  | IC50 | > 100 µM |
| CCOP(=O)(OCC)[C@@H]1C[C@H](n2cc(C(=O)OC)nn2)ON1C (relative stereo) | HEL |  | 72 h |  | CC50 | > 100 µM |
| Cc1nc2ccc(Cl)cn2c1C(=O)N1CCN(Cc2cn(-c3cccc(Cl)c3)nn2)CC1 | HeLa | resazurin |  |  | CC50 | > 100 µM |
| C=CC1=C(C)c2cc3[nH]c(cc4nc(cc5[nH]c(cc1n2)c(C)c5CCC(=O)O)C(CCC(=O)O)=C4C)c(C)c3C=C | RPE-1 | resazurin | 4 h | dark | IC50 | > 100 µM |
| COc1ccc(-n2cc(CN3CCN(C(=O)c4c(C)nc5ccc(Cl)cn45)CC3)nn2)c([N+](=O)[O-])c1 | HeLa | resazurin |  |  | CC50 | > 100 µM |
| Nc1nc2c(ncn2COCCO)c(=O)[nH]1 | HEL |  | 72 h |  | CC50 | > 440 µM |
